In brackets after ≈: the same amount, converted by molar mass.
How the values were obtained:
[1] = tested on: Staphylococcus aureus; assay: Antibacterial activity against methicillin-susceptible Staphylococcus aureus clinical isolates; assay type: functional
How it was run: (§1)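 MICs determined by CLSI dilution methodology for aerobically growing bacteria; the active drug, not the prodrug, was used for in vitro testing.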

[2] = tested on: Staphylococcus aureus; assay: Antibacterial activity against community-acquired methicillin-resistant Staphylococcus aureus clinical isolates; assay type: functional; how it was run: as §1
[3] = tested on: Staphylococcus aureus; assay: Antibacterial activity against hospital-acquired methicillin-resistant Staphylococcus aureus clinical isolates; assay type: functional; how it was run: as §1
[4] = AUC in plasma of mouse; assay type: ADME, cell-free
How it was run: (§2)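 Neutropenic (cyclophosphamide) female BALB/c mice were infected with S. aureus in 3% mucin by aspiration. At 6 h they received single sc doses of prodrug (1.0–25.0 mg/kg, in sterile water). Plasma was sampled at 0.25–4 h (6 mice per time point) and BAL at 0.25–4 h. Samples were citrate-stabilized and assayed by HPLC (LOQ 0.01 mg/liter), with urea correction for ELF. AUCs came from a 9,999-subject simulation.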

[5] = AUC in epithelial lining fluid of mouse; assay type: ADME, tissue-based; how it was run: as §2
[6] = Plasma protein binding in mouse; assay type: ADME, cell-free; conditions: read-out: PPB (converted)
[7] = Fraction unbound in mouse plasma; assay type: ADME, cell-free
[8] = Clearance in healthy human at 500 mg, iv administered as 2-h infusion every 8 h; conditions: in vivo
[9] = AUC in plasma of healthy human at 500 mg, iv administered as 2-h infusion every 8 h
[10] = AUC in epithelial lining fluid of healthy human at 500 mg, iv administered as 2-h infusion every 8 h; conditions: in vivo
[11] = Drug level in plasma of healthy human at 500 mg, iv administered as 2-h infusion every 8 h after 4 hrs
[12] = Drug level in plasma of healthy human at 500 mg, iv administered as 2-h infusion every 8 h after 6 hrs
[13] = Drug level in plasma of healthy human at 500 mg, iv administered as 2-h infusion every 8 h after 8 hrs
[14] = Drug level in plasma of healthy human at 500 mg, iv administered as 2-h infusion every 8 h after 2.5 hrs
[15] = tested on: Homo sapiens; assay: Volume of distribution in central compartment of healthy human at 500 mg, iv administered as 2-h infusion every 8 h; conditions: in vivo
[16] = Drug level in epithelial lining fluid of healthy human at 500 mg, iv administered as 2-h infusion every 8 h after 4 hrs; conditions: read-out: Drug uptake
[17] = Drug level in epithelial lining fluid of healthy human at 500 mg, iv administered as 2-h infusion every 8 h after 6 hrs; conditions: read-out: Drug uptake
[18] = Drug level in epithelial lining fluid of healthy human at 500 mg, iv administered as 2-h infusion every 8 h after 8 hrs; conditions: read-out: Drug uptake
[19] = Volume of distribution in epithelial lining fluid of healthy human at 500 mg, iv administered as 2-h infusion every 8 h; conditions: in vivo
[20] = Drug level in epithelial lining fluid of healthy human at 500 mg, iv administered as 2-h infusion every 8 h after 2.5 hrs; conditions: read-out: Drug uptake

Nc1nc(/C(=N/O)C(=O)N[C@@H]2C(=O)N3C(C(=O)O)=C(/C=C4\CCN([C@@H]5CCNC5)C4=O)CS[C@H]23)ns1 [CEFTOBIPROLE]
MIC [1]: 0.25 µg/mL (≈ 0.468 µM)
MIC [2]: 1 µg/mL (≈ 1.87 µM)
MIC [3]: 0.5 µg/mL (≈ 0.935 µM)
AUC [4]: 68800 ng·h/mL
AUC [5]: 46000 ng·h/mL
fraction unbound [6]: 0.81
fraction unbound [7]: 0.81
CL/F [8]: 86 mL/min
AUC [9]: 98700 ng·h/mL
AUC [10]: 25200 ng·h/mL
concentration at 4 h [11]: 12800 ng/mL
concentration at 6 h [12]: 6910 ng/mL
concentration at 8 h [13]: 3650 ng/mL
concentration at 2.5 h [14]: 17700 ng/mL
Vd [15]: 2.849 L
concentration at 4 h [16]: 2000 ng/mL
concentration at 6 h [17]: 4580 ng/mL
concentration at 8 h [18]: 1510 ng/mL
Vd [19]: 39.1 L
concentration at 2.5 h [20]: 2550 ng/mL

Source: ChEMBL document CHEMBL1649529, “Identifying exposure targets for treatment of staphylococcal pneumonia with ceftobiprole” (Antimicrob Agents Chemother, 2009)
